From ChEMBL document CHEMBL1146929, “Biological evaluation of a multi-targeted small molecule inhibitor of tumor-induced angiogenesis” (Bioorg Med Chem Lett, 2006)

Assays:
[1] = molecular target: Vascular endothelial growth factor receptor 2 (Homo sapiens, UniProt P35968); assay: Inhibitory activity against recombinant human KDR
[2] = molecular target: Platelet-derived growth factor receptor (Homo sapiens, UniProt P09619+P16234); assay: Inhibitory activity against recombinant human PDGFR; type: protein-complex assay
[3] = molecular target: T1, Ephrin type-B receptor 3 (Homo sapiens, UniProt P54753); assay: Inhibitory activity against EphB3
T1 sequence (P54753 whole entry): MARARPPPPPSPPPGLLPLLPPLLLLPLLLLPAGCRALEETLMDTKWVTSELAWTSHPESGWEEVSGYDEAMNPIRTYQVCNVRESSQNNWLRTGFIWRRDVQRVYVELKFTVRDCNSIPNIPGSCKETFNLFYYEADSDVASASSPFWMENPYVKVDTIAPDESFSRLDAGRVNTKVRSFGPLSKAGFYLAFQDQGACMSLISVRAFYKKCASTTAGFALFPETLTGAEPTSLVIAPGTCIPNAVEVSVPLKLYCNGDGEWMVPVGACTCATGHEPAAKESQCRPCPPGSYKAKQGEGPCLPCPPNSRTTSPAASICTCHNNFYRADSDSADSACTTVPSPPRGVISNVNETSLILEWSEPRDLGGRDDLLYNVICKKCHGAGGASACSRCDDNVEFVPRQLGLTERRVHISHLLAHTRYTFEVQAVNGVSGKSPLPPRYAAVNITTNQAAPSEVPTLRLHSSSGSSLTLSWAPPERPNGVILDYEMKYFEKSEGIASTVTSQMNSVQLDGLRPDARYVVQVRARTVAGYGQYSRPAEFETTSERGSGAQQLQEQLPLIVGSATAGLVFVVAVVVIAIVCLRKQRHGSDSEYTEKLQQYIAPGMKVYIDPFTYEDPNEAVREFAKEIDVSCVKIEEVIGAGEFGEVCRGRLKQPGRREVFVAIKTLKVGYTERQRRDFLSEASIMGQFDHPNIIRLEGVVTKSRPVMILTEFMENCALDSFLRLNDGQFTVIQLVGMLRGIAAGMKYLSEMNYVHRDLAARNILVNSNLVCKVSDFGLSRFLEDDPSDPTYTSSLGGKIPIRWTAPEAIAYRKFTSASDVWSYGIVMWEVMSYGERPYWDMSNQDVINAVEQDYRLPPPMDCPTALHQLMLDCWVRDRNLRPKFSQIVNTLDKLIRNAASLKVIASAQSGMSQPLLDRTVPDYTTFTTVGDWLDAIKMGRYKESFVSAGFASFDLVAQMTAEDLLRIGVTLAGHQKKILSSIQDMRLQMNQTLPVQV
Summary of the method: (§1)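 IMAP fluorescence-polarization kinase assay: phosphorylated fluorescent peptide substrate binds immobilized metal beads, giving a measure of kinase activity. Reactions were run with ATP at three times the Km of each kinase.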

[4] = molecular target: cAMP-dependent protein kinase (PKA) (Homo sapiens, UniProt P22694+P17612+P22612); assay: Inhibitory activity against PKA; type: protein assay; summary of the method: as §1
[5] = molecular target: Mitogen-activated protein kinase 1 (Homo sapiens, UniProt P28482); assay: Inhibitory activity against Erk2
Mitogen-activated protein kinase 1, sequence (P28482 whole entry): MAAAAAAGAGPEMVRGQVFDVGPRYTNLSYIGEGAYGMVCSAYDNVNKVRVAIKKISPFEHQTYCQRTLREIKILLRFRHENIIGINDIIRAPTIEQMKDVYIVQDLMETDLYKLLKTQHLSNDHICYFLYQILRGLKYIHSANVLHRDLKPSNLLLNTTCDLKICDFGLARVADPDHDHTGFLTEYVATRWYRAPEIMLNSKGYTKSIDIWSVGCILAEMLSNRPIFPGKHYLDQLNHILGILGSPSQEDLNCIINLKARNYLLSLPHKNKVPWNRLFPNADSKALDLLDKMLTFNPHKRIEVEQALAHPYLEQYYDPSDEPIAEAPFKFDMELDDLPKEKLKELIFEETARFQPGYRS
Summary of the method: (§2)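 IMAP homogeneous fluorescence-polarisation kinase assay: phosphorylated fluorescent peptide substrate binds immobilised metal beads, read as kinase activity. Reactions run at ATP three times the Km for each enzyme.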

[6] = molecular target: Protein kinase C alpha type (Homo sapiens, UniProt P17252); assay: Inhibitory activity against PKC alpha; summary of the method: as §2
[7] = molecular target: Protein kinase C delta type (Homo sapiens, UniProt Q05655); assay: Inhibitory activity against PKC delta; summary of the method: as §1
Protein kinase C delta type, sequence (Q05655 whole entry): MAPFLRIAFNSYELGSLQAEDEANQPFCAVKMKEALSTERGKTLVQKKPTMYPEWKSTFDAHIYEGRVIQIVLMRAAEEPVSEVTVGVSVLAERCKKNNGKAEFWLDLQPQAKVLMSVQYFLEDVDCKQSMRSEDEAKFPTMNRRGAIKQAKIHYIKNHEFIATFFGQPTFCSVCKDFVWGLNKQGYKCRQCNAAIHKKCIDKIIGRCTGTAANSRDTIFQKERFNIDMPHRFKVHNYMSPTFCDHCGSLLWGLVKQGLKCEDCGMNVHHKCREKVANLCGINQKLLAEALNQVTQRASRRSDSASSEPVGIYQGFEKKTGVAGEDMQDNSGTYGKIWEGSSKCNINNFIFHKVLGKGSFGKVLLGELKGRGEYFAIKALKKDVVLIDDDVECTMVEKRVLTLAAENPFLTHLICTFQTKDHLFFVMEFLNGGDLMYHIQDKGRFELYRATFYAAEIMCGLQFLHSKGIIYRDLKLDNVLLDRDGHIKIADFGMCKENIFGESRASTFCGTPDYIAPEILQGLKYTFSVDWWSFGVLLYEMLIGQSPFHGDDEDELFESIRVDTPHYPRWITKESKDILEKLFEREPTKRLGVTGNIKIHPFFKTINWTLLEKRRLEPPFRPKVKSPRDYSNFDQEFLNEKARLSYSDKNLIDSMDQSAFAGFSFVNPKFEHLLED

[8] = molecular target: Cyclin-dependent kinase 1/cyclin B (Homo sapiens, UniProt P06493); assay: Inhibition of CDK1/cyclinB; type: protein-complex assay; summary of the method: as §1
[9] = molecular target: T2, Serine/threonine-protein kinase Sgk1 (Homo sapiens, UniProt O00141); assay: Inhibitory activity against SGK; summary of the method: as §1
T2 sequence (O00141 whole entry): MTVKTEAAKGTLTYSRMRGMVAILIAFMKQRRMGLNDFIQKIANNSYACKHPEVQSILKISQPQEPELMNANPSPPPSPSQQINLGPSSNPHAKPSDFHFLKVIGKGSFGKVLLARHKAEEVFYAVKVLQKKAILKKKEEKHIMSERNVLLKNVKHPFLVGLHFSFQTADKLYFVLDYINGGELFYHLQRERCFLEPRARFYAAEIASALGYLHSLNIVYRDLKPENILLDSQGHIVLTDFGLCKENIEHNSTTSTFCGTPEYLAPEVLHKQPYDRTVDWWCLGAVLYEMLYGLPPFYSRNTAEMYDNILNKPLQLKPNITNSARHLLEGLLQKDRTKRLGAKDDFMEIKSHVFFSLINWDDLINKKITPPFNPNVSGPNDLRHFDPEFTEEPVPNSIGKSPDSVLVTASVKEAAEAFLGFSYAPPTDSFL

[10] = molecular target: RAC-alpha serine/threonine-protein kinase (Homo sapiens, UniProt P31749); assay: Inhibitory activity against AKT; summary of the method: as §1
RAC-alpha serine/threonine-protein kinase, sequence (P31749 whole entry): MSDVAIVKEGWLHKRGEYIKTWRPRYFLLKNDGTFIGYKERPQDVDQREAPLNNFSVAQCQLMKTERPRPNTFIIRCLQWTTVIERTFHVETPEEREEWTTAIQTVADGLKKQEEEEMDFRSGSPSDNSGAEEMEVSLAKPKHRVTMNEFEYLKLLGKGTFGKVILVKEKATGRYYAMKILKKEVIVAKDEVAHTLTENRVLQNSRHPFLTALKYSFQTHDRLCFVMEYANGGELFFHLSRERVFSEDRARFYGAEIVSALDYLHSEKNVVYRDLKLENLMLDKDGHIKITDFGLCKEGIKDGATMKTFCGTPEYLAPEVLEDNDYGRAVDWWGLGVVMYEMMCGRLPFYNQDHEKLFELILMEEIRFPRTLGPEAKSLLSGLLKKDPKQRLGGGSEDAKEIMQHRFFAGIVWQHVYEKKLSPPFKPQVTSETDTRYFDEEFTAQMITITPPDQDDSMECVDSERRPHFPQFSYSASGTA

[11] = test system: HUVEC; assay: Inhibitory activity against VEGF-induced proliferation of HUVEC cells; type: functional, cell-based; conditions: Homo sapiens
Summary of the method: (§3)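 HUVECs were grown to subconfluence, serum-starved for 24 h, then given compound for 2 h before stimulation with 20 ng/mL VEGF or 5 ng/mL bFGF. BrdU label was added after 20 h with compound. Incorporation was read 4 h later with a peroxidase anti-BrdU antibody and colorimetric detection. IC50 came from a single experiment in duplicate.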

[12] = Volume of distribution in nude mice at 10 mg/kg, iv; type: ADME, organism-based; design: dose 10 mg/kg, route intravenous; conditions: mouse, in vivo, read-out: Vdss
Summary of the method: (§4)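 Single doses given iv and orally. Mice (athymic nude) received 10 mg/kg iv, with bleeds at 1, 5, 15, 30 min and 1-24 h, and 50 or 200 mg/kg po, with bleeds at 5 min-24 h. Wistar rats received 5 mg/kg iv through a femoral arterial catheter, with jugular bleeds to 24 h, and 50 or 200 mg/kg po, with bleeds to 48 h. The iv vehicle was 2% DMA/10% PEG400/88% of 40% HPBCD and the oral vehicle 2% Klucel LF/0.1% Tween 80. EDTA plasma was assayed by LC-MS/MS against a calibration of 1-2000 ng/mL.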

[13] = Half life in nude mice at 10 mg/kg, iv; type: ADME, organism-based; design: dose 10 mg/kg, route intravenous; conditions: mouse, in vivo; summary of the method: as §4
[14] = Clearance in Wistar rat at 5 mg/kg, iv; type: ADME, organism-based; design: dose 5 mg/kg, route intravenous; conditions: in vivo; summary of the method: as §4
[15] = AUC in Wistar rat at 5 mg/kg, iv; type: ADME, organism-based; design: dose 5 mg/kg, route intravenous; conditions: plasma; summary of the method: as §4
[16] = Volume of distribution in Wistar rat at 5 mg/kg, iv; type: ADME, organism-based; design: dose 5 mg/kg, route intravenous; conditions: in vivo, read-out: Vdss; summary of the method: as §4
[17] = Half life in Wistar rat at 5 mg/kg, iv; type: ADME, organism-based; design: dose 5 mg/kg, route intravenous; conditions: in vivo; summary of the method: as §4
[18] = AUC in nude mice at 50 mg/kg, po; type: ADME, organism-based; design: dose 50 mg/kg, route oral; conditions: mouse, plasma; summary of the method: as §4
[19] = AUC in nude mice at 200 mg/kg, po; type: ADME, organism-based; design: dose 200 mg/kg, route oral; conditions: mouse, plasma; summary of the method: as §4
[20] = Cmax in nude mice at 50 mg/kg, po; type: ADME, organism-based; design: dose 50 mg/kg, route oral; conditions: mouse, in vivo; summary of the method: as §4
[21] = Cmax in nude mice at 200 mg/kg, po; type: ADME, organism-based; design: dose 200 mg/kg, route oral; conditions: mouse, in vivo; summary of the method: as §4
[22] = Half life in nude mice at 50 mg/kg, po; type: ADME, organism-based; design: dose 50 mg/kg, route oral; conditions: mouse, in vivo; summary of the method: as §4
[23] = Half life in nude mice at 200 mg/kg, po; type: ADME, organism-based; design: dose 200 mg/kg, route oral; conditions: mouse, in vivo; summary of the method: as §4
[24] = AUC in Wistar rat at 50 mg/kg, po; type: ADME, organism-based; design: dose 50 mg/kg, route oral; conditions: plasma; summary of the method: as §4
[25] = AUC in Wistar rat at 200 mg/kg, po; type: ADME, organism-based; design: dose 200 mg/kg, route oral; conditions: plasma; summary of the method: as §4
[26] = Cmax in Wistar rat at 50 mg/kg, po; type: ADME, organism-based; design: dose 50 mg/kg, route oral; conditions: in vivo; summary of the method: as §4
[27] = Cmax in Wistar rat at 200 mg/kg, po; type: ADME, organism-based; design: dose 200 mg/kg, route oral; conditions: in vivo; summary of the method: as §4
[28] = Half life in Wistar rat at 50 mg/kg, po; type: ADME, organism-based; design: dose 50 mg/kg, route oral; conditions: in vivo; summary of the method: as §4
[29] = Half life in Wistar rat at 200 mg/kg, po; type: ADME, organism-based; design: dose 200 mg/kg, route oral; conditions: in vivo; summary of the method: as §4
[30] = test system: Mus musculus; assay: Inhibition of tumor growth in nude mice implanted with H460a cells at 50 mg/kg, po after 28 days; type: functional; conditions: 672 h
[31] = test system: Mus musculus; assay: Inhibition of tumor growth in nude mice implanted with H460a cells at 100 mg/kg, po after 28 days; type: functional; conditions: 672 h
[32] = test system: Mus musculus; assay: Inhibition of tumor growth in nude mice implanted with H460a cells at 200 mg/kg, po after 28 days; type: functional; conditions: 672 h
[33] = test system: Mus musculus; assay: Inhibition of VEGF-induced corneal angiogenesis in C57/BL6 mice at 50 mg/kg, po after 7 days; type: functional; conditions: C57/BL6, Cornea, 168 h
Summary of the method: (§5)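 VEGF-containing pellets were implanted in the cornea of C57/BL6 mice. Cohorts were dosed orally bid at 12.5, 50 or 200 mg/kg for 7 days, after which the area of corneal angiogenesis (mm2) was quantified against vehicle. Body weight was monitored throughout.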

[34] = test system: HUVEC; assay: Inhibitory activity against bFGF-induced proliferation of HUVEC cells; type: functional, cell-based; conditions: Homo sapiens; summary of the method: as §3
[35] = test system: HCT-116; assay: Antiproliferative activity against HCT116 by MTT assay; type: functional, cell-based; conditions: Homo sapiens
Summary of the method: (§6)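 Exponentially growing HCT116 or H460a tumor cells were plated and held overnight at 37 C before compound was added. Proliferation was read as MTT formazan formation during a 2.5 h incubation 6 days after plating. IC50 came from a single experiment run in duplicate.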

[36] = test system: NCI-H460; assay: Antiproliferative activity against H460a by MTT assay; type: functional, cell-based; conditions: Homo sapiens; summary of the method: as §6
[37] = Clearance in nude mice at 10 mg/kg, iv; type: ADME, organism-based; design: dose 10 mg/kg, route intravenous; conditions: mouse, in vivo; summary of the method: as §4
[38] = AUC in nude mice at 10 mg/kg, iv; type: ADME, organism-based; design: dose 10 mg/kg, route intravenous; conditions: mouse, plasma; summary of the method: as §4
[39] = test system: Mus musculus; assay: Inhibition of VEGF-induced corneal angiogenesis in C57/BL6 mice at 200 mg/kg, po after 7 days; type: functional; conditions: C57/BL6, Cornea, 168 h; summary of the method: as §5

Vascular endothelial growth factor receptor 2, sequence (P35968 whole entry): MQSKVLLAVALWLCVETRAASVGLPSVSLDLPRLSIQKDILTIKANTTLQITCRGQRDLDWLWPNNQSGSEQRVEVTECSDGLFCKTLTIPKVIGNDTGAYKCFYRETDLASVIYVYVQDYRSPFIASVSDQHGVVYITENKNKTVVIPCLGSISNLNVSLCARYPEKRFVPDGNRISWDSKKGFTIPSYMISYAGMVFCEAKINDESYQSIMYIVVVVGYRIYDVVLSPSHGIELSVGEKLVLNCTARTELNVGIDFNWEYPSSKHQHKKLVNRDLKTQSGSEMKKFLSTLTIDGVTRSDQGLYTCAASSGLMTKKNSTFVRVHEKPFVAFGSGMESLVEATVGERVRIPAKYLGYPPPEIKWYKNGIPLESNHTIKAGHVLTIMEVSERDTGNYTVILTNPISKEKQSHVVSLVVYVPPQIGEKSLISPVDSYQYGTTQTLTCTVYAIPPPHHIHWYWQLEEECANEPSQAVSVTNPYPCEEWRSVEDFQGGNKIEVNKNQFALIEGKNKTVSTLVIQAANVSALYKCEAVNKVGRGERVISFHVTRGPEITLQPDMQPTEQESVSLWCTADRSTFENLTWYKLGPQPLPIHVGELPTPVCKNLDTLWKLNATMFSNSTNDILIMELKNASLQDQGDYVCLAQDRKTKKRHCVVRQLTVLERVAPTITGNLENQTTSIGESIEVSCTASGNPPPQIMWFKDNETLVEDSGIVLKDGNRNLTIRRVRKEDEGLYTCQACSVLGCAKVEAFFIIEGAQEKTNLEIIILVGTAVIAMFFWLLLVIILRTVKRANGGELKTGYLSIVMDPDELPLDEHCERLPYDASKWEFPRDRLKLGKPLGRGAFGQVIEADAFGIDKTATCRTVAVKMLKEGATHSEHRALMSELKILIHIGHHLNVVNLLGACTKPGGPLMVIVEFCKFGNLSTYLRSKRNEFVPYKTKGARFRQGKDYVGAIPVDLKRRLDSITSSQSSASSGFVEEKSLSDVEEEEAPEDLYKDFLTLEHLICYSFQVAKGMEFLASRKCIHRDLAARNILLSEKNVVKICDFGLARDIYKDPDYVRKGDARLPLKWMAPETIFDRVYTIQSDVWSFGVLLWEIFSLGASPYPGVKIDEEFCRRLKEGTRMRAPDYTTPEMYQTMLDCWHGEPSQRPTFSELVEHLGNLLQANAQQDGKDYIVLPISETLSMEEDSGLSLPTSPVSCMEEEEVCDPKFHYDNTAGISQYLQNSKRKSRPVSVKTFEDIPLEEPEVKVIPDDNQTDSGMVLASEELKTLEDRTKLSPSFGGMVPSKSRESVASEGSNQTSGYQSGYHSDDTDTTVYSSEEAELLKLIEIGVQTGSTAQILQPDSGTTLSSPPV

IC50 [1]: 50 nM
IC50 [2]: 83 nM
IC50 [3]: 1250 nM
IC50 [4]: 9.01 µM
IC50 [5]: 12.6 µM
IC50 [6]: > 125 µM
IC50 [7]: > 125 µM
IC50 [8]: > 125 µM
IC50 [9]: > 125 µM
IC50 [10]: > 125 µM
Vd [12]: 1.9 L/kg
half-life [13]: 120 min
clearance [14]: 32.5 mL/min/kg
AUC [15]: 2770 ng·h/mL
Vd [16]: 3.7 L/kg
half-life [17]: 258 min
AUC [18]: 96500 ng·h/mL
AUC [19]: 260 µg·h/mL
Cmax [20]: 29100 ng/mL
Cmax [21]: 82.6 µg/mL
half-life [22]: 114 min
half-life [23]: 102 min
AUC [24]: 40900 ng·h/mL
AUC [25]: 285 µg·h/mL
Cmax [26]: 3160 ng/mL
Cmax [27]: 10300 ng/mL
half-life [28]: 300 min
half-life [29]: 468 min
IC50 [35]: 3000 nM
IC50 [36]: 2500 nM
clearance [37]: 13.8 mL/min/kg
AUC [38]: 12100 ng·h/mL
Compound: COc1ccc(N2Cc3cnc(Nc4ccc(F)cc4)nc3N(C3CC[C@@H](O)C3)C2=O)cc1 (single isomer, unassigned)
IC50 [11]: 35 nM
inhibition in vivo at 50 mg/kg [30]: 78%
inhibition in vivo at 100 mg/kg [31]: 87%
inhibition in vivo at 200 mg/kg [32]: 95%
inhibition in vivo at 50 mg/kg [33]: 67%
IC50 [34]: 149 nM
inhibition in vivo at 200 mg/kg [39]: 91%
